Results: publication PMC8693849 (RSC Advances, 2021)
≈ marks a conversion by molar mass, not a printed value.

Key:
S. aureus (ATCC 25923) = assay: Agar diffusion method, zone of inhibition; format: cell-based, Staphylococcus aureus; conditions: for zone of inhibition at 10 µg/mL / zone of inhibition at 15 µg/mL: Staphylococcus aureus, ATCC25923, 24 h, read-out: Diameter of zone inhibition; for Diameter of zone inhibition: S. aureus (ATCC 25923), average of triplicate
Procedure, shortened: (§1)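 Bacterial strains were tested by agar diffusion on nutrient agar (peptone 5 and meat extract 3 g L⁻¹ in distilled water, pH 7.0, 2% agar, autoclaved 121 °C for 20 min). Each test compound (1 mg) was dissolved in 1 mL DMSO and made up to 10 mL with sterile water (100 μg mL⁻¹ stock). The solution was placed in the agar, and inhibition zones were measured after 24 h incubation. Values are the mean of triplicate readings.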

S. pyogenes (ATCC 19615) = assay: Agar diffusion method, zone of inhibition; format: cell-based, Streptococcus pyogenes; conditions: for zone of inhibition at 10 µg/mL / zone of inhibition at 15 µg/mL: Streptococcus pyogenes, ATCC19615, 24 h, read-out: Diameter of zone inhibition; for Diameter of zone inhibition: S. pyogenes (ATCC 19615), average of triplicate
[1] = system: P. phaseolicola (GSPB 2828); assay: Agar diffusion method, zone of inhibition; format: cell-based, Pseudomonas phaseolicola; conditions: Pseudomonas, 24 h, read-out: Diameter of zone inhibition
Procedure, shortened: as §1

C. albicans = assay: Agar diffusion method, zone of inhibition; format: cell-based, Candida albicans; conditions: for zone of inhibition at 10 µg/mL / zone of inhibition at 15 µg/mL: Candida albicans, 24 h, read-out: Diameter of zone inhibition; for Diameter of zone inhibition: C. albicans, average of triplicate
Procedure, shortened: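 For agar diffusion against C. albicans, each test compound (1 mg) was dissolved in 1 mL DMSO and diluted to 10 mL with sterile water (100 μg mL⁻¹ stock). The solution was placed in the agar, and the inhibition zone diameter was read after 24 h. Values are the average of triplicate readings.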

[2] = system: K. pneumoniae (MDR clinical isolate); assay: Zone of inhibition against MDR clinical isolate; format: cell-based; conditions: for zone of inhibition at 15 µg/mL: Klebsiella pneumoniae, read-out: Diameter of zone inhibition; for Diameter of zone inhibition: MDR K. pneumoniae clinical isolate, 15 μg mL^−1
[3] = system: MRSA1 (methicillin resistant S. aureus); assay: Zone of inhibition against MDR clinical isolate; format: cell-based; conditions: for zone of inhibition at 15 µg/mL: Staphylococcus aureus, read-out: Diameter of zone inhibition; for Diameter of zone inhibition: MRSA1 clinical isolate, 15 μg mL^−1
[4] = system: MRSA1 (methicillin resistant S. aureus); assay: Minimal inhibitory concentration; format: cell-based; conditions: for SI (selectivity index, CC50/MIC): MRSA1 vs VERO cells; for Activity against methicillin resistant S. aureus: MDR clinical isolate, Table 2
Procedure, shortened: (§2)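 Broth microdilution against MDR clinical isolates: 80 μl Mueller–Hinton broth plus 20 μl tween 80 received 100 μl test compound, then two-fold serial dilution. Each well was inoculated with 100 μl of 0.5 McFarland suspension ([…]) and incubated covered at 35 ± 2 °C for 24 h. MIC is the lowest concentration inhibiting growth.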

Gram-positive bacteria = assay: Agar diffusion method; format: cell-based, S. aureus (ATCC 25923) and S. pyogenes (ATCC 19615); conditions: summary of Table 1
Procedure, shortened: as §1

P. fluorescens (S 97) = assay: Agar diffusion method, zone of inhibition; format: cell-based, Pseudomonas fluorescens; conditions: for zone of inhibition at 10 µg/mL / zone of inhibition at 15 µg/mL: Pseudomonas fluorescens, 24 h, read-out: Diameter of zone inhibition
Procedure, shortened: as §1

[5] = system: MRSA1 (methicillin resistant S. aureus); assay: Minimum bactericidal concentration; format: cell-based; conditions: MRSA; >4 = bacteriostatic
[6] = system: K. pneumoniae (MDR clinical isolate); assay: Minimal inhibitory concentration; format: cell-based; conditions: for SI (selectivity index, CC50/MIC): K. pneumoniae vs VERO cells
Procedure, shortened: as §2

Gram-negative bacteria = assay: Agar diffusion method; format: cell-based, P. phaseolicola (GSPB 2828) and P. fluorescens (S 97); conditions: summary of Table 1
Procedure, shortened: as §1

[7] = system: K. pneumoniae (MDR clinical isolate); assay: Minimum bactericidal concentration; format: cell-based; conditions: >4 = bacteriostatic
VERO cells = assay: In vitro cytotoxicity, MTT assay; format: cell-based, African Green Monkey; conditions: normal VERO cells, 72 h, Table 4
[8] = MDR K. pneumoniae clinical isolate, Table 2

| Molecule | zone of inhibition at 10 µg/mL (S. aureus (ATCC 25923)) | zone of inhibition at 10 µg/mL (S. pyogenes (ATCC 19615)) | zone of inhibition at 10 µg/mL [1] | zone of inhibition at 15 µg/mL [1] | zone of inhibition at 10 µg/mL (C. albicans) | zone of inhibition at 15 µg/mL (C. albicans) | zone of inhibition at 15 µg/mL [2] | zone of inhibition at 15 µg/mL [3] | SI (selectivity index, CC50/MIC) [4] | MIC ([4]; Staphylococcus aureus) | Activity against Gram-positive bacteria (Gram-positive bacteria) | zone of inhibition at 10 µg/mL (P. fluorescens (S 97)) | zone of inhibition at 15 µg/mL (P. fluorescens (S 97)) | MIC ([6]; K. pneumoniae, Table 4) | Activity against Gram-negative bacteria (Gram-negative bacteria) | further results |
| --- | --- | --- | --- | --- | --- | --- | --- | --- | --- | --- | --- | --- | --- | --- | --- | --- |
| CC(=O)C1=C(C)N2NC(C)(c3ccccc3O)N(C(Cc3c[nH]c4ccccc34)C(=O)O)C2=NC1c1ccc(Cl)cc1 (centres unmarked) [Compound 2d, 2-(6-Acetyl-5-(4-chlorophenyl)-2-(2-hydroxyphenyl)-2,7-dimethyl-1,2-dihydro-[1,2,4]triazolo[1,5-a]pyrimidin-3(5H)-yl)-3-(1H-indol-3-yl)propanoic acid] | 20 mm | 20 mm | 12 mm | 22 mm | 9 mm | 12 mm | 6 mm | 28 mm | 20 | 25 µg/mL (≈ 42.8 µM) | active |  |  |  |  | MIC ([4]; MRSA1, Table 4): 25 µg/mL (≈ 42.8 µM) |
| CCOC(=O)C1=C(C)N2NC(c3ccccc3O)N(C(Cc3c[nH]c4ccccc34)C(=O)O)C2=NC1c1ccc(Cl)cc1 (centres unmarked) [Compound 3c, 2-(5-(4-Chlorophenyl)-6-(ethoxycarbonyl)-2-(2-hydroxyphenyl)-7-methyl-1,2-dihydro-[1,2,4]triazolo[1,5-a]pyrimidin-3(5H)-yl)-3-(1H-indol-3-yl)propanoic acid] |  |  | 10 mm |  | 6 mm | 7 mm | 9 mm | 24 mm | 20 | 12.5 µg/mL (≈ 20.8 µM) | active | 8 mm | 23 mm |  |  | Activity against methicillin resistant S. aureus [4]: remarkable activity; MIC ([4]; MRSA1, Table 3): 12.5 µg/mL (≈ 20.8 µM); MIC index (MBC/MIC) [5]: > 4 |
| CC1(c2ccccc2O)Nn2c(nc(-c3ccc(Cl)cc3)c(C#N)c2=O)N1C(Cc1c[nH]c2ccccc12)C(=O)O (centres unmarked) [Compound 9d, 2-(5-(4-Chlorophenyl)-6-cyano-2-(2-hydroxyphenyl)-2-methyl-7-oxo-1,2-dihydro-[1,2,4]triazolo[1,5-a]pyrimidin-3(7H)-yl)-3-(1H-indol-3-yl)propanoic acid] | 20 mm | 19 mm | 10 mm |  | 7 mm | 8 mm | 11 mm | 29 mm | 40 | 12.5 µg/mL (≈ 22 µM) | active | 12 mm | 23 mm |  |  | Activity against methicillin resistant S. aureus [4]: remarkable activity; MIC ([4]; MRSA1, Table 3): 12.5 µg/mL (≈ 22 µM); MIC index (MBC/MIC) [5]: > 4 |
| CC(C(=O)O)N1c2nc(-c3ccc(Cl)cc3)c(C#N)c(=O)n2NC1(C)c1ccccc1O (centres unmarked) [Compound 9b, 2-(5-(4-Chlorophenyl)-6-cyano-2-(2-hydroxyphenyl)-2-methyl-7-oxo-1,2-dihydro-[1,2,4]triazolo[1,5-a]pyrimidin-3(7H)-yl)propanoic acid] | 15 mm |  | 19 mm |  | 6 mm | 8 mm | 29 mm | 7 mm |  |  |  |  | 28 mm | 25 µg/mL (≈ 55.3 µM) | active | zone of inhibition at 15 µg/mL (S. aureus (ATCC 25923)): 26 mm; zone of inhibition at 15 µg/mL (S. pyogenes (ATCC 19615)): 25 mm; SI (selectivity index, CC50/MIC) [6]: 10 |
| 2-(5-(4-Chlorophenyl)-6-cyano-2-(2-hydroxyphenyl)-7-imino-1,2-dihydro-[1,2,4]triazolo[1,5-a]pyrimidin-3(7H)-yl)propanoic acid [Compound 8a] |  |  |  |  |  |  |  |  |  |  |  |  |  |  | active | Diameter of zone inhibition (S. aureus (ATCC 25923); 10 μg mL^−1, 24 h): 13 mm; Diameter of zone inhibition (S. aureus (ATCC 25923); 15 μg mL^−1, 24 h): 20 mm; Diameter of zone inhibition (S. pyogenes (ATCC 19615); 10 μg mL^−1, 24 h): 12 mm; Diameter of zone inhibition (P. fluorescens (S 97); P. fluorescens (S 97), 15 μg mL^−1, 24 h, average of triplicate): 29 mm; Diameter of zone inhibition (C. albicans; 10 μg mL^−1, 24 h): 10 mm; Diameter of zone inhibition (C. albicans; 15 μg mL^−1, 24 h): 13 mm; Diameter of zone inhibition [2]: 28 mm; Diameter of zone inhibition [3]: 6 mm; MIC ([6]; K. pneumoniae, Table 3): 12.5 µg/mL; MIC [6, 8]: 12.5 µg/mL; MIC index (MBC/MIC) [7]: > 4; CC50 (VERO cells): 125 µg/mL |
| 2-(5-(4-Chlorophenyl)-6-cyano-2-(2-hydroxyphenyl)-7-imino-2-methyl-1,2-dihydro-[1,2,4]triazolo[1,5-a]pyrimidin-3(7H)-yl)propanoic acid [Compound 8b] |  |  |  |  |  |  |  |  |  |  |  |  |  | 25 µg/mL | active | Diameter of zone inhibition (S. aureus (ATCC 25923); 10 μg mL^−1, 24 h): 12 mm; Diameter of zone inhibition (S. aureus (ATCC 25923); 15 μg mL^−1, 24 h): 22 mm; Diameter of zone inhibition (S. pyogenes (ATCC 19615); 15 μg mL^−1, 24 h): 26 mm; Diameter of zone inhibition (C. albicans; 10 μg mL^−1, 24 h): 8 mm; Diameter of zone inhibition (C. albicans; 15 μg mL^−1, 24 h): 10 mm; Diameter of zone inhibition [2]: 27 mm; Diameter of zone inhibition [3]: 8 mm; MIC [6, 8]: 25 µg/mL; CC50 (VERO cells): 125 µg/mL |
| N#Cc1c(-c2ccc(Cl)cc2)nc2n(c1=O)NC(c1ccccc1O)N2C(Cc1c[nH]c2ccccc12)C(=O)O (centres unmarked) [Compound 9c, 2-(5-(4-Chlorophenyl)-6-cyano-2-(2-hydroxyphenyl)-7-oxo-1,2-dihydro-[1,2,4]triazolo[1,5-a]pyrimidin-3(7H)-yl)-3-(1H-indol-3-yl)propanoic acid] |  | 19 mm | 10 mm | 22 mm | 9 mm | 11 mm | 13 mm | 27 mm | 10 | 25 µg/mL (≈ 45.2 µM) | active | 11 mm | 20 mm |  |  | MIC ([4]; MRSA1, Table 4): 25 µg/mL (≈ 45.2 µM) |
| CC(C(=O)O)N1c2nc(-c3ccc(Cl)cc3)c(C#N)c(=O)n2NC1c1ccccc1O (centres unmarked) [Compound 9a, 2-(5-(4-Chlorophenyl)-6-cyano-2-(2-hydroxyphenyl)-7-oxo-1,2-dihydro-[1,2,4]triazolo[1,5-a]pyrimidin-3(7H)-yl)propanoic acid] |  | 12 mm |  | 30 mm | 6 mm | 9 mm | 27 mm | 5 mm |  |  |  |  | 30 mm | 25 µg/mL (≈ 57.1 µM) | active | zone of inhibition at 15 µg/mL (S. aureus (ATCC 25923)): 26 mm; zone of inhibition at 15 µg/mL (S. pyogenes (ATCC 19615)): 27 mm; SI (selectivity index, CC50/MIC) [6]: 20 |
